Reference: ChEMBL document CHEMBL5625173, “Antimycobacterial pyridine carboxamides: From design to in vivo activity” (Eur J Med Chem, 2023)
Converted amounts (≈) assume the structure as drawn.

Columns and labels:
[1] = tested on: Mycobacterium tuberculosis; test: Antimycobacterial activity against Mycobacterium tuberculosis H37Rv by alamar blue staining based microplate analysis; format: functional
In short: (§1)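 Microplate Alamar Blue assay. MIC values read at pH 6.6 (neutral). One acidic-pH test at pH 5.6 is footnoted separately.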

[2] = tested on: Mycobacterium tuberculosis; test: Antimycobacterial activity against Mycobacterium tuberculosis H37Ra by alamar blue staining based microplate analysis; format: functional; in short: as §1
[3] = tested on: Mycobacterium kansasii; test: Antimycobacterial activity against Mycobacterium kansasii by alamar blue staining based microplate analysis; format: functional
In short: (§2)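 Microplate Alamar Blue assay, one of six mycobacterial strains tested (Mtb H37Rv, Mtb H37Ra, M. kansasii, M. avium, M. smegmatis, M. aurum); value reported as MIC.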

[4] = tested on: Mycobacterium avium; test: Antimycobacterial activity against Mycobacterium avium by alamar blue staining based microplate analysis; format: functional; in short: as §1
[5] = tested on: Mycolicibacterium smegmatis; test: Antimycobacterial activity against Mycobacterium smegmatis by alamar blue staining based microplate analysis; format: functional; in short: as §2
[6] = tested on: Mycolicibacterium aurum; test: Antimycobacterial activity against Mycobacterium aurum by alamar blue staining based microplate analysis; format: functional; in short: as §2
[7] = Cytotoxicity against human HepG2 cells assessed as inhibition of cell viability; format: toxicity, cell-based
[8] = Selectivity index, ratio of IC50 for cytotoxicity against human HepG2 cells to MIC for antimycobacterial activity against Mycobacterium tuberculosis H37Rv; format: toxicity, cell-based; conditions: read-out: Selectivity Index

Compound	MIC [1] [µg/mL]	MIC [2] [µg/mL]	MIC [3] [µg/mL]	MIC [4] [µg/mL]	MIC [5] [µg/mL]	MIC [6] [µg/mL]	IC50 [7] [µM]	selectivity ratio [8]
Cc1cc(C(=O)Nc2cnccn2)cc(Cl)n1	> 100	≥ 500	> 100	> 100	≥ 500	≥ 500	> 250	
O=C(O)c1ccc(NC(=O)c2cccc(C(F)(F)F)n2)cc1	50 (≈ 161 µM)	62.5 (≈ 201 µM)	50 (≈ 161 µM)	> 100	≥ 500	62.5 (≈ 201 µM)	> 248	
O=C(Nc1cnccn1)c1ccc2ccccc2n1	> 100	≥ 125	> 100	> 100	≥ 125	≥ 125	> 100	
O=C(Nc1cnccn1)c1ccc(Cl)nc1	> 100	≥ 250	> 100	> 100	≥ 250	≥ 250	> 1000	
O=C(Nc1cnccn1)c1ccccn1	> 100	250 (≈ 1250 µM)	> 100	> 100	≥ 500	≥ 500	> 1000	
Cc1cc(C(=O)Nc2ccc(C(=O)O)c(O)c2)cc(O)n1	6.25 (≈ 21.7 µM)	≥ 500	> 100	> 100	≥ 500	≥ 500	> 1000	46.1
Cc1cc(C(=O)Nc2ccc(C(=O)O)c(O)c2)cc(Cl)n1	50 (≈ 163 µM)	250 (≈ 815 µM)	> 100	> 100	≥ 500	≥ 500	> 1000	
O=C(Nc1ccc(C(=O)O)c(O)c1)c1ccncc1	3.13 (≈ 12.1 µM)	≥ 125	50 (≈ 194 µM)	100 (≈ 387 µM)	≥ 125	≥ 125	> 1000	82.5
Nc1ccc(C(=O)O)cc1 [AMINOBENZOIC ACID]	> 100	250 (≈ 1820 µM)	> 100	> 100	≥ 500	250 (≈ 1820 µM)	> 1000	
O=C(Nc1ccc(C(=O)O)c(O)c1)c1cccc(C(F)(F)F)n1	3.13 (≈ 9.59 µM)	31.2 (≈ 95.8 µM)	12.5 (≈ 38.3 µM)	12.5 (≈ 38.3 µM)	250 (≈ 766 µM)	62.5 (≈ 192 µM)	> 163	34.1
COc1ccnc(C(=O)Nc2cncc(Cl)n2)c1	> 100	≥ 500	> 100	> 100	≥ 500	250 (≈ 945 µM)	> 500	
O=C(Nc1cnccn1)c1ccc(C(F)(F)F)cn1	50 (≈ 186 µM)	≥ 500	6.25 (≈ 23.3 µM)	> 100	≥ 500	≥ 500	> 146	
O=C(Nc1cncc(Cl)n1)c1ccc2ccccc2n1	> 25	≥ 125	> 25	> 25	≥ 125	≥ 125	> 25	
O=C(O)c1ccc(NC(=O)c2ccc(Cl)nc2)cc1	> 100	62.5 (≈ 226 µM)	> 100	> 100	≥ 500	250 (≈ 904 µM)	> 250	
O=C(O)c1ccc(NC(=O)c2cccc(Cl)n2)cc1	> 100	62.5 (≈ 226 µM)	> 100	> 100	≥ 500	250 (≈ 904 µM)	> 250	
NNC(=O)c1ccncc1 [ISONIAZID]	0.2 (≈ 1.46 µM)	0.25 (≈ 1.82 µM)	12.5 (≈ 91.1 µM)	12.5 (≈ 91.1 µM)	15.6 (≈ 114 µM)	3.91 (≈ 28.5 µM)	> 1000	

Compound	MIC [1] [µg/mL]	MIC [2] [µg/mL]	MIC [3] [µg/mL]	MIC [4] [µg/mL]	MIC [5] [µg/mL]	MIC [6] [µg/mL]	IC50 [7] [µM]	selectivity ratio [8]
Cc1cc(C(=O)Nc2cnccn2)ccn1	> 100	≥ 250	> 100	> 100	≥ 250	≥ 250	> 1000	
Nc1cnccn1	> 100	≥ 500	> 100	> 100	≥ 500	≥ 500	> 1000	
COc1ccnc(C(=O)Nc2ccc(C(=O)O)c(O)c2)c1	1.56 (≈ 5.41 µM)	31.2 (≈ 108 µM)	> 100	> 100	125 (≈ 434 µM)	62.5 (≈ 217 µM)	> 1000	185
O=C(Nc1ccc(C(=O)O)c(O)c1)c1cccc(Cl)n1	3.13 (≈ 10.7 µM)	125 (≈ 427 µM)	> 100	100 (≈ 342 µM)	125 (≈ 427 µM)	125 (≈ 427 µM)	> 1000	93.5
O=C(O)c1ccc(NC(=O)c2ccccn2)cc1	> 100	125 (≈ 516 µM)	> 100	> 100	≥ 500	250 (≈ 1030 µM)	> 250	
Cc1cc(C(=O)Nc2cncc(Cl)n2)ccn1	> 100	≥ 500	> 100	> 100	≥ 500	250 (≈ 1010 µM)	> 1000	
O=C(Nc1cnccn1)c1cccc(Cl)n1	> 100	≥ 500	50 (≈ 213 µM)	> 100	≥ 500	≥ 500	> 250	
COc1ccnc(C(=O)Nc2cnccn2)c1	> 100	≥ 250	50 (≈ 217 µM)	> 100	≥ 250	≥ 250	> 250	
O=C(Nc1cncc(Cl)n1)c1ccc(Cl)nc1	100 (≈ 372 µM)	≥ 500	> 100	> 100	≥ 500	≥ 500	> 500	
O=C(Nc1ccc(C(=O)O)c(O)c1)c1ccccn1	1.56 (≈ 6.04 µM)	250 (≈ 968 µM)	50 (≈ 194 µM)	> 100	15.6 (≈ 60.5 µM)	62.5 (≈ 242 µM)	> 1000	166
Nc1cncc(Cl)n1	> 100	≥ 500	> 100	> 100	≥ 500	≥ 500	> 1000	
O=C(Nc1cnccn1)c1ccncc1	> 100	≥ 500	> 100	> 100	≥ 500	≥ 500	> 1000	
O=C(O)c1ccc(NC(=O)c2ccc3ccccc3n2)cc1	25 (≈ 85.5 µM)	31.2 (≈ 107 µM)	25 (≈ 85.5 µM)	25 (≈ 85.5 µM)	≥ 500	62.5 (≈ 214 µM)	> 50	> 0.6
Cc1cc(C(=O)Nc2ccc(C(=O)O)c(O)c2)ccn1	12.5 (≈ 45.9 µM)	≥ 125	> 100	> 100	≥ 125	≥ 125	> 1000	21.8
NC(=O)c1cnccn1 [PYRAZINAMIDE]	> 100	≥ 500	> 100	> 100	≥ 500	≥ 500	> 1000	
CO[C@H]1/C=C/O[C@@]2(C)Oc3c(C)c(O)c4c(O)c(c(/C=N/N5CCN(C)CC5)c(O)c4c3C2=O)NC(=O)/C(C)=C\C=C\[C@H](C)[C@H](O)[C@@H](C)[C@@H](O)[C@@H](C)[C@H](OC(C)=O)[C@@H]1C [RIFAMPIN]		0.003 (≈ 0.00365 µM)			12.5 (≈ 15.2 µM)	0.198 (≈ 0.241 µM)	> 500	
